Values belong to the compound of their own block, whether it stands above or below them.
Tests used:
[1] = tested on: CXCR4-positive MDA-MB-231 human breast cancer cells; assay: Matrigel invasion assay induced by CXCR4/CXCL12-mediated interaction; format: cell-based; conditions: MDA-MB-231, 22 h, read-out: Inhibition of cell invasion
Procedure, shortened: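 MDA-MB-231 cells were pre-mixed with test compound (100 nM) and seeded in the upper well of a Matrigel-coated chamber in serum-free medium. The lower well held CXCL12α (200 ng/mL) as chemoattractant. After 22 h in a humidified incubator, non-invading cells were swabbed off, and invading cells on the filter underside were methanol-fixed and H&E-stained. Percent invasion came from counts of stained cells.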

[2] = Carrageenan-induced paw inflammation suppression test; format: in vivo; conditions: mouse paw after treatment with IIIm
MDA-MB-231 = assay: Cytotoxicity, cell viability; format: cell-based, human; conditions: concentrations as high as 100 μM, 24 h treatment
Procedure, shortened: (§1)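 Cells were seeded at 3000 cells/well and held 24 h at 37 °C in a CO2 incubator. They were then exposed to the test compound for 24 h at 37 °C. MTT-type tetrazolium reagent (CellTiter 96AQ) was added for a further 2 h, and absorbance was read at 490 nm.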

SKBR3 = assay: Cytotoxicity, cell viability; format: cell-based, human; conditions: concentrations as high as 100 μM, 24 h treatment
Procedure, shortened: as §1

MCF-10A = assay: Cytotoxicity, cell viability; format: cell-based, human; conditions: concentrations as high as 100 μM, 24 h treatment
Procedure, shortened: as §1

CXCR4 = CXCR4 (Homo sapiens, UniProt P61073); format: binding; conditions: fold loss of affinity vs RB-108
CXCR4, sequence (P61073 whole entry): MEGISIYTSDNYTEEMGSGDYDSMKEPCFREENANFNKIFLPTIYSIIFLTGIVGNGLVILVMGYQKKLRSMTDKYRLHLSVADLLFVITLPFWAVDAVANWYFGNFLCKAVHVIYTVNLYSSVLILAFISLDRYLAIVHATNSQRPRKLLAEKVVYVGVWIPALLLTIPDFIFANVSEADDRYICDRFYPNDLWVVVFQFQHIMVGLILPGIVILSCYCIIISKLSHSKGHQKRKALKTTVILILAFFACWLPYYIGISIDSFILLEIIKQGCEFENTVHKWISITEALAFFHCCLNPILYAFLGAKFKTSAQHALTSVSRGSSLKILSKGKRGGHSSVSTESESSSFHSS

Compound: c1cc(CN2CCCNCCNCCCNCC2)ccc1CN1CCCNCCNCCCNCC1 [AMD3100]
inhibition at 0.1 µM [1]: 55%

Compound: O=C(NCc1ccc(CNS(=O)(=O)c2ccc3c(c2)CCO3)cc1)c1ccc(F)cc1 [IIIm, 4-Fluoro-N-(4-(((2,3-dihydrobenzofuran)-5-sulfonamido)methyl)benzyl)benzamide]
Number of inflammatory cells accumulated in the paw tissue (histological analysis, H&E) [2]: markedly decreased
Inhibition of proliferation (cytotoxicity) (MDA-MB-231): did not inhibit the proliferation
Inhibition of proliferation (cytotoxicity) (SKBR3): did not inhibit the proliferation
Inhibition of proliferation (cytotoxicity) (MCF-10A): did not inhibit the proliferation

EC reduced compared with RB-108 (CXCR4): more than 1000 fold
Compound: Cc1ccc(S(=O)(=O)NCc2ccc(CNC(=O)c3ccc(F)cn3)cc2)cc1 [Ia, 5-Fluoro-N-(4-(((4-methylphenyl)sulfonamido)methyl)benzyl)picolinamide]

EC reduced compared with RB-108 (CXCR4): more than 1000 fold
Compound: Cc1ccc(S(=O)(=O)NCc2ccc(CNC(=O)c3ccc(F)nc3)cc2)cc1 [Ib, 6-Fluoro-N-(4-(((4-methylphenyl)sulfonamido)methyl)benzyl)nicotinamide]

From article PMC6488424 (European journal of medicinal chemistry, 2019)
